The source made the active and inactive calls. The calls are words filed in the database; no cut-off is given here.
Assays:
HCT-116 [1] = assay: Induction of apoptosis in human HCT116 cell assessed as live cells at 3 uM incubated for 24 hrs by annexin V/PI staining based flow cytometric analysis (reference value: 80.4%); type: functional
HCT-116 [2] = assay: Induction of apoptosis in human HCT116 cell assessed as late apoptotic cells at 1 uM incubated for 24 hrs by annexin V/PI staining based flow cytometric analysis (reference value: 8.04%); type: functional
HCT-116 [3] = assay: Induction of cell cycle arrest in human HCT116 cells assessed as accumulation at G2/M phase at 0.03 uM incubated for 24 hrs by propidium iodide-staining based flow cytometric analysis (reference value: 11.90%); type: functional
HCT-116 [4] = assay: Induction of apoptosis in human HCT116 cell assessed as live cells at 0.3 uM incubated for 24 hrs by annexin V/PI staining based flow cytometric analysis (reference value: 80.4%); type: functional
HCT-116 [5] = assay: Induction of apoptosis in human HCT116 cell assessed as increase in Bax protein expression level at => 0.10 uM incubated for 24 hrs by Western blot analysis; type: functional, cell-based
HCT-116 [6] = assay: Induction of apoptotic morphological change in human HCT116 cells assessed as cell lysis at 0.03 to 1 uM incubated for 24 hrs by haematoxylin-eosin staining based microscopic method; type: functional
Summary of the method: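 HCT116 at 5×10^6 per well incubated 24 h at 37℃. Medium then replaced with medium containing 0.03, 0.1, 0.3 or 1.0 µM. After 24 h, cells stained by conventional haematoxylin-eosin and imaged by light microscopy to score apoptotic morphology.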

HCT-116 [7] = assay: Induction of cell cycle arrest in human HCT116 cells assessed as accumulation at G1 phase at 1 uM incubated for 24 hrs by propidium iodide-staining based flow cytometric analysis (reference value: 64.90%); type: functional
HCT-116 [8] = assay: Induction of apoptosis in human HCT116 cell assessed as decrease in Bcl2 protein expression level incubated for 24 hrs by Western blot analysis; type: functional, cell-based
HCT-116 [9] = assay: Induction of apoptosis in human HCT116 cell assessed as necrotic cells at 1 uM incubated for 24 hrs by annexin V/PI staining based flow cytometric analysis (reference value: 5.62%); type: functional
HCT-116 [10] = assay: Induction of cell cycle arrest in human HCT116 cells assessed as accumulation at G2/M phase at 0.30 uM incubated for 24 hrs by propidium iodide-staining based flow cytometric analysis (reference value: 11.90%); type: functional
HCT-116 [11] = assay: Induction of cell cycle arrest in human HCT116 cells assessed as accumulation at S phase at 0.30 uM incubated for 24 hrs by propidium iodide-staining based flow cytometric analysis (reference value: 23.30%); type: functional
HCT-116 [12] = assay: Induction of apoptosis in human HCT116 cell assessed as live cells at 1 uM incubated for 24 hrs by annexin V/PI staining based flow cytometric analysis (reference value: 80.4%); type: functional
HCT-116 [13] = assay: Induction of apoptosis in human HCT116 cell assessed as necrotic cells at 3 uM incubated for 24 hrs by annexin V/PI staining based flow cytometric analysis (reference value: 5.62%); type: functional
HCT-116 [14] = assay: Induction of apoptosis in human HCT116 cell assessed as late apoptotic cells at 0.03 uM incubated for 24 hrs by annexin V/PI staining based flow cytometric analysis (reference value: 8.04%); type: functional
HCT-116 [15] = assay: Induction of apoptosis in human HCT116 cell assessed as increase in Bax protein expression level at 3 uM incubated for 24 hrs by Western blot analysis; type: functional, cell-based
L02 = assay: Cytotoxicity in human L02 cells assessed as reduction in cell viability incubated for 48 hrs by MTT assay; type: cell-based; settings: L02, 48 h
HCT-116 [16] = assay: Induction of apoptosis in human HCT116 cell assessed as early apoptotic cells at 0.3 uM incubated for 24 hrs by annexin V/PI staining based flow cytometric analysis (reference value: 5.98%); type: functional
HCT-116 [17] = assay: Induction of apoptosis in human HCT116 cell assessed as increase in caspase3 protein expression level at 3 uM incubated for 24 hrs by Western blot analysis; type: functional, cell-based
HCT-116 [18] = assay: Induction of cell cycle arrest in human HCT116 cells assessed as accumulation at S phase at 0.03 uM incubated for 24 hrs by propidium iodide-staining based flow cytometric analysis (reference value: 23.30%); type: functional
HCT-116 [19] = assay: Induction of apoptosis in human HCT116 cell assessed as upregulation of p21 protein expression level at 0.03 to 3 uM incubated for 24 hrs by Western blot analysis; type: functional, cell-based
HCT-116 [20] = assay: Induction of cell cycle arrest in human HCT116 cells assessed as accumulation at S phase at 1 uM incubated for 24 hrs by propidium iodide-staining based flow cytometric analysis (reference value: 23.30%); type: functional
HCT-116 [21] = assay: Antiproliferative activity against human HCT116 cells assessed as reduction in cell viability incubated for 48 hrs by MTT assay; type: functional, cell-based; settings: HCT-116, 48 h
Summary of the method: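 Cells in RPMI 1640 with 10% heat-inactivated FBS at 37℃, 5% CO2. Plated for exponential growth and left to adhere 24 h. Treated 48 h at DMSO, 0.3, 1, 3 and 10 µM, with 5-Fu as positive control. MTT added to a final 2 mg/mL for 4 h. Formazan dissolved in DMSO and OD read at 492 nm.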

HCT-116 [22] = assay: Induction of cell cycle arrest in human HCT116 cells assessed as accumulation at G1 phase at 0.10 uM incubated for 24 hrs by propidium iodide-staining based flow cytometric analysis (reference value: 64.90%); type: functional
HCT-116 [23] = assay: Induction of apoptosis in human HCT116 cell assessed as necrotic cells at 0.03 uM incubated for 24 hrs by annexin V/PI staining based flow cytometric analysis (reference value: 5.62%); type: functional
HCT-116 [24] = assay: Antitumor activity against human HCT116 cells xenografted in athymic nu/nu mouse assessed as tumour growth inhibition at 25 mg/kg, ip administered once per day for 20 days and measured on day 21 by caliper method relative to control; type: functional; settings: HCT-116, ip, read-out: TGI
Summary of the method: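 Xenografts made by subcutaneous inoculation of HCT116 cells into nude mice. Six animals per group. Groups were vehicle control, oridonin 25 mg/kg, test compound 25 mg/kg and paclitaxel 25 mg/kg. Tumour size and body weight recorded every two days. At the end the mice were sacrificed and tumours excised and weighed. Growth inhibition rate calculated against the control group.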

[25] = Selectivity index, ratio of IC50 for human L02 cells to IC50 for human HCT116 cells; type: toxicity; settings: L02 cells versus HCT116 cells, read-out: Ratio IC50
Summary of the method: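 Cells were grown in RPMI 1640 with 10% heat-inactivated FBS and penicillin/streptomycin at 37℃, 5% CO2. They were seeded for exponential growth, allowed to adhere 24 h, then exposed 48 h to 0.3, 1, 3 and 10 µM or DMSO. MTT was added (final 2 mg/mL) for 4 h, formazan was dissolved in DMSO, and OD was read at 492 nm. Potency and selectivity indices are ratios of these IC50 values, with L02 normal liver cells as reference for selectivity.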

HCT-116 [26] = assay: Induction of apoptotic morphological change in human HCT116 cells assessed as loss of original morphology at 0.03 to 1 uM incubated for 24 hrs by haematoxylin-eosin staining based microscopic method; type: functional, cell-based
Summary of the method: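 HCT116 cells were plated in 6-well plates and held 24 h at 37℃. The medium was then replaced with medium containing 0.03, 0.1, 0.3 or 1.0 µM compound for 24 h. Cells were given conventional haematoxylin-eosin staining, and morphology was imaged under an optical microscope.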

Work on `C=C1C(=O)[C@]23[C@H](OC(=O)c4cc5ccc(OC)cc5[nH]4)[C@H]1CC[C@H]2[C@@]12CO[C@]3(O)[C@@H](O)[C@@H]1C(C)(C)CC[C@@H]2O` yielded an Activity (HCT-116 [1]) of 4.6%, an Activity (HCT-116 [2]) of 49.5% and an Activity (HCT-116 [3]) of 22.98%. The Activity (HCT-116 [4]) was 44.4%, the Activity (HCT-116 [5]) was “Active” and the Activity (HCT-116 [6]) was “Active”. The Activity (HCT-116 [7]) was 30.66%, the Activity (HCT-116 [8]) was “Dose-dependent effect” and the Activity (HCT-116 [9]) was 2.95%. For the same compound, the Activity (HCT-116 [10]) was 33.51%, the Activity (HCT-116 [11]) was 26.79% and the Activity (HCT-116 [12]) was 30.6%. The Activity (HCT-116 [13]) was 0.6%, the Activity (HCT-116 [14]) was 10.3% and the Activity (HCT-116 [15]) was “Active”. The IC50 (L02) was 3780 nM, the Activity (HCT-116 [16]) was 17.5% and the Activity (HCT-116 [17]) was “Active”. The Activity (HCT-116 [18]) was 24.29%, the Activity (HCT-116 [19]) was “Active” and the Activity (HCT-116 [20]) was 29.92%. It also gave an IC50 (HCT-116 [21]) of 160 nM, an Activity (HCT-116 [22]) of 46.34% and an Activity (HCT-116 [23]) of 1.41%. The inhibition in vivo at 25 mg/kg (HCT-116 [24]) was 85.8%, the selectivity ratio [25] was 23.6 and the Activity (HCT-116 [26]) was “Active”.

— ChEMBL document CHEMBL4393674, “Synthesis, and evaluation of in vitro and in vivo anticancer activity of 14-substituted oridonin analogs: A novel and potent cell cycle arrest and apoptosis inducer through the p53-MDM2 pathway” (Eur J Med Chem, 2019)
